Results: ChEMBL document CHEMBL5653631, “A Potent and Selective ULK1 Inhibitor Suppresses Autophagy and Sensitizes Cancer Cells to Nutrient Stress” (iScience, 2018)

What was measured:
[1] = molecular target: Tyrosine-protein kinase ABL2 (Homo sapiens) (UniProt P42684); assay: Inhibition of human recombinant ABL2 at 40 nM in presence of ATP by radiometric assay relative to control
Method in brief: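 Panel of 327 recombinant human kinases in radiometric activity assays, each screened in duplicate at a single inhibitor concentration; percent activity remaining relative to vehicle control, percent inhibition taken as 100 minus activity remaining.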

[2] = molecular target: Ribosomal protein S6 kinase alpha-3 (Homo sapiens) (UniProt P51812); assay: Inhibition of human recombinant RSK2 at 40 nM related to control ULK1
[3] = molecular target: Mitogen-activated protein kinase kinase kinase 20 (Homo sapiens) (UniProt Q9NYL2); assay: Inhibition of human recombinant ZAK at 40 nM related to control ULK1
[4] = molecular target: T1, Mitogen-activated protein kinase kinase kinase 5 (Homo sapiens) (UniProt Q99683); assay: Inhibition of human recombinant MAP3K5 at 15 nM in presence of ATP by radiometric assay relative to control
T1 sequence (whole entry): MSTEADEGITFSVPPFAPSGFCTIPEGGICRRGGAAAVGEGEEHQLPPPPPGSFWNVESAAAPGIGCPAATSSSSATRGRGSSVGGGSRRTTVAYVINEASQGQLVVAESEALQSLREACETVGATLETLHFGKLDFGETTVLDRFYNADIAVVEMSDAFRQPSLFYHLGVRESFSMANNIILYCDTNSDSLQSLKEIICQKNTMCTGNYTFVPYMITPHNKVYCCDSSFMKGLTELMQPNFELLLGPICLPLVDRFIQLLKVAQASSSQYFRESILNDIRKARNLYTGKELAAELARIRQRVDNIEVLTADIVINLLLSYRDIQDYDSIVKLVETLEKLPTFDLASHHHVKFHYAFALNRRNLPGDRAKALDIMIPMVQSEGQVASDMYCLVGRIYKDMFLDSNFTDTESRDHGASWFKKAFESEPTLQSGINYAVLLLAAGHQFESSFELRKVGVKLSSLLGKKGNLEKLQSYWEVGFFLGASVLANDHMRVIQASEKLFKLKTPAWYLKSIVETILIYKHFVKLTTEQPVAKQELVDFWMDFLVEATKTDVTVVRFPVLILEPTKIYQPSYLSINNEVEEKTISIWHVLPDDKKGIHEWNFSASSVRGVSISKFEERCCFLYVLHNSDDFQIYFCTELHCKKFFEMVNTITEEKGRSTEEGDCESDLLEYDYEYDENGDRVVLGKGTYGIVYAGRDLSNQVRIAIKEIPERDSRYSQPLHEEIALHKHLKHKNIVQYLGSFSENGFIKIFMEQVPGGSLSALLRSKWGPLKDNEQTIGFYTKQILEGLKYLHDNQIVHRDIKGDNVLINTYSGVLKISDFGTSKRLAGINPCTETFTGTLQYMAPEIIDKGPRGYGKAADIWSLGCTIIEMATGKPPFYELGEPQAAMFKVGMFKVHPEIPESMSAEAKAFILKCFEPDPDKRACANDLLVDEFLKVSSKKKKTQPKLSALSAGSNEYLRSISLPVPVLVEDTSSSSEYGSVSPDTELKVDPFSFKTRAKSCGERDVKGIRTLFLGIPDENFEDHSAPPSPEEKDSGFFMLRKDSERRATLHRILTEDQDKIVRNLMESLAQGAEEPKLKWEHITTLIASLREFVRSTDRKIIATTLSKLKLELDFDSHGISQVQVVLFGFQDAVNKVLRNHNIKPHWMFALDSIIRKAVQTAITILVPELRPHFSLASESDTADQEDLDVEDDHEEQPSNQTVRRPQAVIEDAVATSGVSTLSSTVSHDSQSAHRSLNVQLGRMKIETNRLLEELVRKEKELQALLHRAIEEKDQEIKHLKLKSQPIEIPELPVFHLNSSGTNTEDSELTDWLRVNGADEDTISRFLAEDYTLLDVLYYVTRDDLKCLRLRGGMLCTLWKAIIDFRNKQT

[5] = molecular target: Rho-associated protein kinase 1 (Homo sapiens) (UniProt Q13464); assay: Inhibition of human recombinant ROCK1 at 15 nM in presence of ATP by radiometric assay relative to control
[6] = molecular target: Serine/threonine-protein kinase ATR (Homo sapiens) (UniProt Q13535); assay: Inhibition of human recombinant ATR at 15 nM related to control ULK1
Method in brief: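 Panel of 327 recombinant human kinases, each assayed in vitro by radiometric activity assay in duplicate at a single inhibitor concentration per compound, chosen with reference to its ULK1 inhibition. Activity remaining was expressed as percent of vehicle control, and percent inhibition was calculated as 100 minus percent activity remaining.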

[7] = molecular target: cAMP-dependent protein kinase catalytic subunit alpha (Homo sapiens) (UniProt P17612); assay: Inhibition of human recombinant PKACalpha at 15 nM related to control ULK1
[8] = molecular target: Mitogen-activated protein kinase 9 (Homo sapiens) (UniProt P45984); assay: Inhibition of human recombinant JNK2 at 500 nM in presence of ATP by radiometric assay relative to control
[9] = molecular target: Phosphorylase b kinase gamma catalytic chain, skeletal muscle/heart isoform (Homo sapiens) (UniProt Q16816); assay: Inhibition of human recombinant PHKg1 at 500 nM in presence of ATP by radiometric assay relative to control
[10] = molecular target: T2, Serine/threonine-protein kinase Sgk1 (Homo sapiens) (UniProt O00141); assay: Inhibition of human recombinant SGK1 at 500 nM in presence of ATP by radiometric assay relative to control
T2 sequence (whole entry): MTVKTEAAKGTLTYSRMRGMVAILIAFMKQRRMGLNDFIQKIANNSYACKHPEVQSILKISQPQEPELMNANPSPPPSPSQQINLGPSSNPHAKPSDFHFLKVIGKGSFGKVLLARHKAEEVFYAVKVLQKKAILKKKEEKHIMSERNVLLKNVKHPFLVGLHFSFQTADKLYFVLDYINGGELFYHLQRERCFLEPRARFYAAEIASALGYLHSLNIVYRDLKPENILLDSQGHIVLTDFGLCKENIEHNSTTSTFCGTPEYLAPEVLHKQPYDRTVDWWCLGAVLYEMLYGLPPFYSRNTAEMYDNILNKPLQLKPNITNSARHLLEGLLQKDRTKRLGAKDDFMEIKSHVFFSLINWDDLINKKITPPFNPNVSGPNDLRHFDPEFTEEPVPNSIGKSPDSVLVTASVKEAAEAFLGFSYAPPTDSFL

[11] = molecular target: Casein kinase II subunit alpha (Homo sapiens) (UniProt P68400); assay: Inhibition of human recombinant CK2a1 at 500 nM related to control ULK1
Sequence of Casein kinase II subunit alpha (Homo sapiens) (P68400 whole entry, looked up): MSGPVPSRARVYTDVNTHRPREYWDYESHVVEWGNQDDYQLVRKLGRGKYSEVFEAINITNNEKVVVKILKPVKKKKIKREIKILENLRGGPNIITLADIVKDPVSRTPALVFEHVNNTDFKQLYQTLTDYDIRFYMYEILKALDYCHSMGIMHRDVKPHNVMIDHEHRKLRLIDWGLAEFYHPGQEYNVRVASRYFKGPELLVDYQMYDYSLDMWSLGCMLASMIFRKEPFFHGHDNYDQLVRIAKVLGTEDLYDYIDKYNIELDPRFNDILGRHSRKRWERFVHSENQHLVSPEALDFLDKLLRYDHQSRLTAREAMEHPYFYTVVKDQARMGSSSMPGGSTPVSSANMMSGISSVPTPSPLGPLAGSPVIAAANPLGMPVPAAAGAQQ

Sequence of Phosphorylase b kinase gamma catalytic chain, skeletal muscle/heart isoform (Homo sapiens) (Q16816 whole entry, looked up, canonical isoform): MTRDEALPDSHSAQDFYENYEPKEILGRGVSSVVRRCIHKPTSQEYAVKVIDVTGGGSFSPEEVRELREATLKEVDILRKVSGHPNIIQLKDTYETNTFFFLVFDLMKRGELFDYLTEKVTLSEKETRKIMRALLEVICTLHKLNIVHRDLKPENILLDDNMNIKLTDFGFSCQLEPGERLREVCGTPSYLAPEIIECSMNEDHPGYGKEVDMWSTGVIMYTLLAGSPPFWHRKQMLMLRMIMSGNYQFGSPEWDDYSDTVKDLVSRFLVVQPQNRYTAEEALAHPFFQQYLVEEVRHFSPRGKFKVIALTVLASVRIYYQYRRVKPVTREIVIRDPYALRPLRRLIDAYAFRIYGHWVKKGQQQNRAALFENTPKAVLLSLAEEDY
Sequence of Ribosomal protein S6 kinase alpha-3 (Homo sapiens) (P51812 whole entry): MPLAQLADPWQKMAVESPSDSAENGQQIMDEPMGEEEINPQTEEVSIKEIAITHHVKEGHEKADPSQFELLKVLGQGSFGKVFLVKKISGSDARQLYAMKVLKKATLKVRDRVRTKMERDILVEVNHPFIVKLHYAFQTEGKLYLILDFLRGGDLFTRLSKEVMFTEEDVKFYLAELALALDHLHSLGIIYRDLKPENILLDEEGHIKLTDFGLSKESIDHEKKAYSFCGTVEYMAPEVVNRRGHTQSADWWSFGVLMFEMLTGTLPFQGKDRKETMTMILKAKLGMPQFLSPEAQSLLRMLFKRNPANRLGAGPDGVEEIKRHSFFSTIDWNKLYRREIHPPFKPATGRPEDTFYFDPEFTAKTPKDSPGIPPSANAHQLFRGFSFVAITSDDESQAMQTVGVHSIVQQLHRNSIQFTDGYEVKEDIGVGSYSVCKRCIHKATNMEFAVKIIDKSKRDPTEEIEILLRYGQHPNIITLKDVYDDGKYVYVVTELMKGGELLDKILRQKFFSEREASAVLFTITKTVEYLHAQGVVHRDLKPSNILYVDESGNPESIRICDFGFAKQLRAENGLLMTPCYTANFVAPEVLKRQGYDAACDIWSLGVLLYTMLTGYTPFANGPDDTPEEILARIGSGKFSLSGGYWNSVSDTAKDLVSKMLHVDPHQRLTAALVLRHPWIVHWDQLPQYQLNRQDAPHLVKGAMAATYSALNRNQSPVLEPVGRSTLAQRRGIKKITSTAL
Sequence of Tyrosine-protein kinase ABL2 (Homo sapiens) (P42684 whole entry): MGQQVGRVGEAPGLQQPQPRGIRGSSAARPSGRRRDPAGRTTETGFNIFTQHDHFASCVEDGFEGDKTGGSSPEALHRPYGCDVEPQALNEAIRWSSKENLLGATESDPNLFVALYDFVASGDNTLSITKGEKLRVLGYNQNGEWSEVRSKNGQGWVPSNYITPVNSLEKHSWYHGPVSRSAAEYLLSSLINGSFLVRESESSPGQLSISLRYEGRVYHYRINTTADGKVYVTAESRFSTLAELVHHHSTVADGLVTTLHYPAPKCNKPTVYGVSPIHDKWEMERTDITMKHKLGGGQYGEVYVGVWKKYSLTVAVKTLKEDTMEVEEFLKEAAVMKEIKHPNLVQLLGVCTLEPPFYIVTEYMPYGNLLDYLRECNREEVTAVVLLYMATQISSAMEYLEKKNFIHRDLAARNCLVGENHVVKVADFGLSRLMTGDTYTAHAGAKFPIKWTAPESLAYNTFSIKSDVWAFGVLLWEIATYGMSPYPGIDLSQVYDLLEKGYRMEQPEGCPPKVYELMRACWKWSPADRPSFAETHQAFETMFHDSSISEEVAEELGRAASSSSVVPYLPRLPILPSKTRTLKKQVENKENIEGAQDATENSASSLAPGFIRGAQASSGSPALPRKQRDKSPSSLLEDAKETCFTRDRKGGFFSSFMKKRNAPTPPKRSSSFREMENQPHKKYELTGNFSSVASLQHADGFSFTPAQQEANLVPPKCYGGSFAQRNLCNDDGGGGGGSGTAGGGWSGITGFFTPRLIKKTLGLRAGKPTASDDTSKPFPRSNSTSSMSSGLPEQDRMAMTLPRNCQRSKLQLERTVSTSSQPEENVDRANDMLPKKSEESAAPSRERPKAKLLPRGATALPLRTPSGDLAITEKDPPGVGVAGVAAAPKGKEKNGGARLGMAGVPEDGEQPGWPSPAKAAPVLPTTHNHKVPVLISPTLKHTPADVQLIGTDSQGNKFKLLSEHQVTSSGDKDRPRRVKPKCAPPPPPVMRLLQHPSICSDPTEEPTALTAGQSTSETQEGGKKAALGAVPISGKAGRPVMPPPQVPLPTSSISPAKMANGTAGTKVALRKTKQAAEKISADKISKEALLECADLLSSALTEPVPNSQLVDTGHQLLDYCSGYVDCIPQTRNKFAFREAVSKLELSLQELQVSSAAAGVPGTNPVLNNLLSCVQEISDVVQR
Sequence of Mitogen-activated protein kinase 9 (Homo sapiens) (P45984 whole entry, looked up, canonical isoform): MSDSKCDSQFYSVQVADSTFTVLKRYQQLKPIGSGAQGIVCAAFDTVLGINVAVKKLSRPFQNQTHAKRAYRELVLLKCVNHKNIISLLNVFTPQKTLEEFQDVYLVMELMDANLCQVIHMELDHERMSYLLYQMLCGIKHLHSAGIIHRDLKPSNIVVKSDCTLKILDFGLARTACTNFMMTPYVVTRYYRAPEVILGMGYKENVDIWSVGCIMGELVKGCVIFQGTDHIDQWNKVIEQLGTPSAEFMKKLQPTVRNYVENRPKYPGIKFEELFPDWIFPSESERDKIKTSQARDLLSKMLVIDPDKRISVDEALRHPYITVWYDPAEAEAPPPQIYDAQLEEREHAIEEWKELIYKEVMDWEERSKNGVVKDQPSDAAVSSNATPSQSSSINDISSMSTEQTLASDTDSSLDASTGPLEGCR
Sequence of Rho-associated protein kinase 1 (Homo sapiens) (Q13464 2-1354 limits assumed): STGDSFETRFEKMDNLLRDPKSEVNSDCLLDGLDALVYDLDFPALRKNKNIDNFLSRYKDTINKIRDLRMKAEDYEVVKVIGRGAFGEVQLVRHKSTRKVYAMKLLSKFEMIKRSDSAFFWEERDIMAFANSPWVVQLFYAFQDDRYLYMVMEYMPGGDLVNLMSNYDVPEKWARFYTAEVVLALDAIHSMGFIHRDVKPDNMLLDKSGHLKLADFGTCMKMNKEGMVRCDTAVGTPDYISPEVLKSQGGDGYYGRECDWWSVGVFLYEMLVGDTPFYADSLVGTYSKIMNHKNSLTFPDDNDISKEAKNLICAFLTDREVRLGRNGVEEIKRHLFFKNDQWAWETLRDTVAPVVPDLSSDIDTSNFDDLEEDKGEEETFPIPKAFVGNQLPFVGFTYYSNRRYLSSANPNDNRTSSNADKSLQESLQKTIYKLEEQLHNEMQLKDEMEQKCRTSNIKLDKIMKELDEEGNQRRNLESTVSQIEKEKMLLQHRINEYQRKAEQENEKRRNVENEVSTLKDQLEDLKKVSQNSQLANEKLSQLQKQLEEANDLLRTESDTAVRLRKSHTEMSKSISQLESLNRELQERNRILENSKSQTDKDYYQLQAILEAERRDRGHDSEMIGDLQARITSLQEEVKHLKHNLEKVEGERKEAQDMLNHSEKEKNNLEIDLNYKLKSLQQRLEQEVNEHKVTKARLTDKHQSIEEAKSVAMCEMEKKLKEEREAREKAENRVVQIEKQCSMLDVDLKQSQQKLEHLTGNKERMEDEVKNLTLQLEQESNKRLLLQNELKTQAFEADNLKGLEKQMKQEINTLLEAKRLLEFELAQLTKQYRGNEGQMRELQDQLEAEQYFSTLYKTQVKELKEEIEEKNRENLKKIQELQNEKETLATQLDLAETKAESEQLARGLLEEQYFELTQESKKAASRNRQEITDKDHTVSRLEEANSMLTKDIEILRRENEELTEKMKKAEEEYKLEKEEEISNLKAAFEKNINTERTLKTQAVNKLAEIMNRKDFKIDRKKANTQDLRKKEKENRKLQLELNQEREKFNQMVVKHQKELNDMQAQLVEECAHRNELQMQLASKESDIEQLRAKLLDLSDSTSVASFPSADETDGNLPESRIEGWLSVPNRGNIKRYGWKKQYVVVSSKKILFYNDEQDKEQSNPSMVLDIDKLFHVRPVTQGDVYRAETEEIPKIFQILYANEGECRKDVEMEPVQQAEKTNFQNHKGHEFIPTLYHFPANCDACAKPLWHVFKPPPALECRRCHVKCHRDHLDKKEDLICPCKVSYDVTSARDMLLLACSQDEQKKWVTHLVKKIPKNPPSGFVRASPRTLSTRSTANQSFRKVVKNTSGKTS

SMILES: O=C(N[C@@H](C1CC1)C(F)(F)F)c1cc(-c2cnn3cc(-c4ccc(F)cc4)cnc23)cs1
- inhibition [1]: 7%
- fold change (FC) [2]: 0
- fold change (FC) [3]: 0

SMILES: CC(C)[C@H](NC(=O)c1cc(-c2cnn3cc(-c4ccc(OCCN5CCCCC5)cc4)cnc23)cs1)C(F)(F)F
- inhibition [4]: 0%
- inhibition [5]: 8%
- fold change (FC) [6]: 0.05
- fold change (FC) [7]: 0

SMILES: CNC(=O)c1ccccc1Oc1nc(Nc2cc(OC)c(OC)c(OC)c2)ncc1Br
- inhibition [8]: 0%
- inhibition [9]: 23%
- inhibition [10]: 2%
- fold change (FC) [11]: 0.19
